The source of these data is PubChem BioAssay.

As a reminder, the viability is a read-out of living cells in per cent, often relative to untreated cells. As usually defined, the inhibition is the change of the read-out against control, counted positive when it falls.

The nature of assay [1]: reduced viability of SK-BR-3 breast cancer cells – cell-based, 24 h, human, pilot screen (AID 572;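 active = viability at or below 10% of carrier control in both of two separate runs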;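 also: compound exposure lasted between 18 and 24 h rather than exactly 24 h; 100% = carrier-treated control wells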). Particulars: SK-BR-3 viability, CellTiter-Glo luminescence, at 10 µM, stronger effect = lower value. In general terms: Cellular ATP, detected with luciferase, serves as a proxy for viable cell number.
Assay [2] in a line: HUVEC growth inhibition – cell-based, human, primary screen (AID 575;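 active = viability at or below 30% in both replicate assays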;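 also: 100% = median of untreated cell wells with 0.1% DMSO on each plate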). The note with it: HUVEC proliferation, CellTiter-Glo luminescence, 72 h; at 10 µM; stronger effect = lower value. Put shortly:
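system = HUVEC primary cells | amount = 1250 cells/well | buffer or medium = supplemented EBM, 2% fetal bovine serum | dosing = single-point 10 µM, DMSO 0.1% final | times = 72 h compound incubation | detection = CTG luminescence | read-out = % viability relative to median vehicle-well signal on each plate | control set = vehicle and MePR control wells | format = collagen-coated 384-well format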

Assay [3] can be described thus: H69AR cell proliferation blockers – human, duplicate replicates, primary screen (AID 580).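 Also: 100% = mean luminescence of untreated wells and 0% = no signal.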 Particulars: H69AR lung tumor cells viability, ATP luminescence, 72 h; at 10 µM; stronger effect = lower value.
Assay [4] can be described thus: MRP1 drug-resistance reversers in H69AR cells – cell-based, doxorubicin co-treatment, pilot screen (AID 601;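 active = viability loss from added drug above about 55%, and viability with drug at most 40%, in both replicates, limit read from the data, passing the limit was not always enough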). The note with it: CellTiter-Glo, 72 h, at 10 µM; for differential viability (reversal): stronger effect = higher value.
A short description of assay [5]: yeast transport mutant growth inhibition pilot in 384-well plates, post-Golgi transport modulator project (AID 636; in the data active = inhibition above about 31%). Particulars: absorbance 615 nm, about 18 h, stronger effect = higher value.
Assay [6] can be described thus: growth suppression of yeast trafficking mutant, preliminary HTS, modulators of trafficking downstream of Golgi apparatus project, 1536-format plate, OD 615 nm (AID 637; in the data active = inhibition above about 30%). Particulars: yeast transport mutant growth, absorbance 615 nm, 18 h; stronger effect = higher value.
The mark [7] stands for this setting: H69AR cells + 2 uM doxorubicin, measured here: viability with 2 uM doxorubicin, stronger effect = lower value.
Where [8] appears, read: H69AR cells, compound alone cytotoxicity.

SMILES strings stand for the structures. Calls of active or inactive are those of the source.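 The calls were made as follows, unless noted: active = viability at or under a set limit in both replicates, limit being median viability minus 3 SD (cut at about 48% in these data, passing the limit was not always enough); inconclusive = at or under the limit in just one replicate; inactive = at or above the limit in both replicates.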

`COC(=O)c1cc(S(=O)(=O)N2CCOCC2)c(N2CCOCC2)cc1N1CCOCC1`: the viability is 124% (inactive) in assay [1]; 102% (inactive) in assay [2]; 85.5% (inactive) in assay [3]; 72.1% in assay [4] (setting [7]); 85.5% in assay [4] (setting [8]). In assay [4] (H69AR cells + 2 uM doxorubicin), the differential viability (reversal) is 13.4% (inactive). The inhibition in assay [5] is -0.14% (inactive); in assay [6] it was -2.91% (inactive).

Turning to `CC(=O)c1ccccc1OCCn1nnc(-c2ccc(C)cc2)n1`, the viability in assay [1] was 108% (inactive); in assay [2], 83.6% (inactive); in assay [3], 80.1% (inactive); in assay [4] (setting [7]) it was 74.6%; in assay [4] (setting [8]) it was 80.1%. The differential viability (reversal) in assay [4] (H69AR cells + 2 uM doxorubicin) is 5.44% (inactive). In addition, the inhibition was -8.9% (inactive) in assay [5] and 2.1% (inactive) in assay [6].

As for `COC(=O)CCN(C(=O)c1ccc2c(c1)OCO2)c1ccccn1`, the viability is 96% (inactive) in assay [1]; 93.6% (inactive) in assay [2]; 98.5% (inactive) in assay [3]; 90.7% in assay [4] (setting [7]); 98.5% in assay [4] (setting [8]). For the same compound, in assay [4] (H69AR cells + 2 uM doxorubicin), the differential viability (reversal) is 7.88% (inactive). The values for the inhibition in assay [5] and in assay [6] were -8.22% (inactive) and 0.55% (inactive), respectively.

With `Cc1ccc(N(CC(O)CN2CCCC2)S(=O)(=O)c2ccc(C)cc2)cc1` (stereo unspecified), the viability in assay [1] is 132% (inactive); in assay [2], 103% (inactive); in assay [3], 86.9% (inactive); in assay [4] (setting [7]), 88.2%; in assay [4] (setting [8]), 86.9%. The differential viability (reversal) in assay [4] (H69AR cells + 2 uM doxorubicin) was -1.29% (inactive). In addition, the inhibition in assay [5] is -5.21% (inactive); in assay [6], -1.94% (inactive).

As to `N#Cc1c(-c2ccc3c(c2)OCO3)csc1N`, the viability in assay [1] is 96% (inactive); in assay [2], 83.9% (inactive); in assay [3], 95.2% (inactive); in assay [4] (setting [7]), 93.7%; in assay [4] (setting [8]) it was 95.2%. For the same compound, the differential viability (reversal) in assay [4] (H69AR cells + 2 uM doxorubicin) was 1.51% (inactive). Besides, the inhibition in assay [5] is 3.29% (inactive); in assay [6], 4.73% (inactive).

For `O=C(NC1(C(F)(F)F)C(=O)Nc2c1c(=O)[nH]c(=O)n2Cc1ccco1)C1CCCCC1` (stereo unspecified), the viability in assay [1] is 106% (inactive); in assay [2] it was 97.6% (inactive); in assay [3], 97.9% (inactive); in assay [4] (setting [7]), 80.4%; in assay [4] (setting [8]) it was 97.9%. In assay [4] (H69AR cells + 2 uM doxorubicin), the differential viability (reversal) is 17.5% (inactive). The inhibition was -6.49% (inactive) in assay [5] and -1.82% (inactive) in assay [6].

Take `COc1nc(OC)nc(N2CCC(C(=O)NCc3cccs3)CC2)n1`: the viability in assay [1] is 93% (inactive); in assay [2], 101% (inactive); in assay [3], 91.9% (inactive); in assay [4] (setting [7]), 93.3%; in assay [4] (setting [8]), 91.9%. In assay [4] (H69AR cells + 2 uM doxorubicin), the differential viability (reversal) is -1.4% (inactive). For the same compound, the inhibition in assay [5] was -5.32% (inactive); in assay [6] it was -9.51% (inactive).

As for `COC(=O)CC(C(=O)Nc1cc(C(=O)OC)cc(C(=O)OC)c1)N1CCN(C)CC1` (stereo unspecified), the viability in assay [1] is 132% (inactive); in assay [2], 99.5% (inactive); in assay [3], 95.6% (inactive); in assay [4] (setting [7]), 89.8%; in assay [4] (setting [8]) it was 95.6%. Besides, in assay [4] (H69AR cells + 2 uM doxorubicin), the differential viability (reversal) is 5.77% (inactive). Also, the inhibition in assay [5] is -5.62% (inactive); in assay [6], -7.9% (inactive).

Regarding `CN1CCN(C2=Nc3ccccc3Oc3ccc(Cl)cc32)CC1`, the viability is 80% (inactive) in assay [1]; 59.7% (inactive) in assay [2]; 73.6% (inactive) in assay [3]; 25.3% in assay [4] (setting [7]); 73.6% in assay [4] (setting [8]). For the same compound, the differential viability (reversal) in assay [4] (H69AR cells + 2 uM doxorubicin) is 48.3% (inactive). The inhibition was -3.38% (inactive) in assay [5] and -1.83% (inactive) in assay [6].

In the case of `Cn1c(=O)c2c(nc(CN3CCCCC3)n2CCCc2ccccc2)n(C)c1=O`, the viability was 122% (inactive) in assay [1]; 103% (inactive) in assay [2]; 81.7% (inactive) in assay [3]; 81% in assay [4] (setting [7]); 81.7% in assay [4] (setting [8]). Besides, the differential viability (reversal) in assay [4] (H69AR cells + 2 uM doxorubicin) is 0.72% (inactive). Besides, the inhibition in assay [5] was -1.3% (inactive); in assay [6], 6.23% (inactive).

As for `O=C(COC(=O)c1cc(S(=O)(=O)N2CCOCC2)cs1)c1ccccc1`, the viability is 115% (inactive) in assay [1]; 93.3% (inactive) in assay [2]; 99.9% (inactive) in assay [3]; 83.5% in assay [4] (setting [7]); 99.9% in assay [4] (setting [8]). Moreover, the differential viability (reversal) in assay [4] (H69AR cells + 2 uM doxorubicin) was 16.3% (inactive). For the same compound, the inhibition in assay [5] was -3.64% (inactive); in assay [6], -1.97% (inactive).

For the compound `Cc1ccccc1Nc1cc2ccccc2c(=O)[nH]1`, the viability in assay [1] is 95.5% (inactive); in assay [2], 63.8% (inactive); in assay [3], 102% (inactive); in assay [4] (setting [7]), 99.5%; in assay [4] (setting [8]), 102%. Also, in assay [4] (H69AR cells + 2 uM doxorubicin), the differential viability (reversal) was 2.71% (inactive). Moreover, the values for the inhibition in assay [5] and in assay [6] were 4.61% (inactive) and 17.8% (inactive), respectively.
